Reference: PubChem BioAssay AID2445 (The Scripps Research Institute Molecular Screening Center, 2010)
In all, about 320,000 compounds went through this assay and about 200 (0.062%) were called active. This is one part of a sample in which actives are shown more often than they occur. A number with no mark means an inactive call.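 The calls were made as follows: active = activation above that plate's cutoff, the mean activation of tested compounds plus 3 SD (cut at about 6.6% in these data, passing the limit was not always enough); inactive = the rest.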

Target: Oxytocin receptor (Homo sapiens) (UniProt P30559)
Experiment: human OXTR potentiators, primary screen, fluorescence, CHO-OTR cells, Fluo-8 calcium (AID 2445);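 also: 100% uses oxytocin at 75 nM as the full agonist control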
Conditions: Fluo-8 calcium fluorescence, potentiator mode, at 3 µM, stronger effect = higher value, 0% = oxytocin EC15, 100% = EC100
How it was run: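 Assay system: CHO-OTR cells, human receptor / Also added: oxytocin at about EC15, sub-maximal agonist stimulus / Dosing: single dose, 3.0 µM nominal final compound concentration / Incubation: 6 min pre-incubation, 100 s read / Technique: Fluo-8 calcium dye fluorescence / Read-out: % activation vs EC15 and EC100 oxytocin / Benchmarks: EC15 oxytocin low, 75 nM oxytocin high / Replicates: singlicate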

Chain of Oxytocin receptor (Homo sapiens) (P30559 whole entry, looked up): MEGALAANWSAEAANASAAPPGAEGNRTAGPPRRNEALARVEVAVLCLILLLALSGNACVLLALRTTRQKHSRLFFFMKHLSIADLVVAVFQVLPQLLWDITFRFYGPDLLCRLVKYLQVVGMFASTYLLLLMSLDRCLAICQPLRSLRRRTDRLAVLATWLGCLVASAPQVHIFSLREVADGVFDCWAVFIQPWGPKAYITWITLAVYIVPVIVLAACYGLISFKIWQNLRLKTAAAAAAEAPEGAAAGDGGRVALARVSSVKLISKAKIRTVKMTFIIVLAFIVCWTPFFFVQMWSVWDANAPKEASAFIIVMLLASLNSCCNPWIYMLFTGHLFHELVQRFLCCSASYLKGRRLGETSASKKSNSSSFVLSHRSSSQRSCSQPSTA

Point of comparison: CCc1ccnc(NS(=O)(=O)c2ccc3c(c2)OCCO3)c1, activation -3.79%. Against it:
- CC(=O)c1ccc(OCC(O)CN2CCN(S(=O)(=O)c3cccc(Br)c3)CC2)cc1 (configuration not stated) — lower, -10.6%
- COc1cc(OC)cc(C(=O)N[C@H](C(=O)NNC(=O)c2ccc(Br)cc2)C(C)C)c1 — higher, 0.41%
- COc1ccc(S(=O)(=O)N2CCOC2CNC(=O)C(=O)NCc2ccncc2)cc1C (configuration not stated) — higher, 2.91%
- CCS(=O)(=O)n1nc(-c2ccccc2)nc1SCc1ccccc1 — higher, 0.8%
- O=C(NC1CCCCCCC1)c1cccs1 — lower, -9.53%
- CCO[C@H]1OC(C(=O)Nc2ccccc2)=C[C@@H](C2CC2)[C@@H]1CCCO — lower, -3.89%
- CCOc1ccc(CNC(=O)CCC(=O)N2CCSc3ccccc32)cc1 — lower, -5.95%
- CC(OC(=O)c1c(F)cccc1F)C(=O)NCCC1=CCCCC1 (configuration not stated) — higher, -1.25%
- CCCCCCSc1ccc([C@@H]2[C@@H]3C(=O)N(CC)C(=O)[C@@H]3[C@]3(C(=O)OC)CCCCN23)cc1OC — lower, -12.2%
- O=S1(=O)CCOC[C@H](CC2CCCCC2)N1Cc1ccc(F)cc1 — higher, 0.09%
- Cc1ccccc1CCN(CC(=O)NC1CCCCC1)C(=O)c1csnn1 — lower, -12.1%
- Cc1c(Cl)cccc1NC(=O)[C@@]1(CC(=O)O)CC(/C=C/c2ccccc2)=NO1 — lower, -10.7%
- Cc1ccc(S(=O)(=O)Nc2nc(CN3CCOCC3)nc3sc(C)c(C)c23)cc1 — higher, 4.74%
- Cc1cc(C)c2c(c1)c(C)cc1nnc(SCC(=O)NCc3ccco3)n12 — higher, -0.06%
- Cc1cc(C)cc(N(CCC#N)C(=O)CN2C(=O)NC3(CCCC3)C2=O)c1 — lower, -5.16%
- O=C(C1CCN(C2CCN(Cc3cccc4c3OCO4)CC2)CC1)N1CCOCC1 — higher, -0.07%
- Cc1ccc(N2C(=O)C3C(c4ccccc4)(C2=O)C3(c2ccccc2)c2ccccc2)cc1 (configuration not stated) — lower, -5.54%
- CC1CCCC(NC(=O)CSc2nccn2C)C1C (configuration not stated) — lower, -21.1%
- Cc1ccccc1-c1cc(C(=O)NCc2cccs2)n(CC2CC(c3cccnc3)=NO2)n1 (configuration not stated) — lower, -4.56%
- CCCOc1ccccc1C1CC(=O)Nc2cc3c(cc21)OCO3 (configuration not stated) — lower, -15.5%
- COC(=O)c1ccc(C2CC(=O)Nc3cc(OC)c(OC)cc32)cc1 (configuration not stated) — higher, -2.55%
- Cc1ccc(CNC(=O)CCN2C(=O)[C@@H]3Cc4ccccc4CN3C2=O)cc1 — lower, -7.86%
- CN(Cc1ccccc1Cl)C(=O)C1CCC(=O)N(CCc2cccc(F)c2)C1 (configuration not stated) — higher, 5.76%
- COc1ccccc1CSc1ncc(-c2ccc([N+](=O)[O-])cc2)[nH]1 — lower, -15.7%
- Cn1cccc1C(=O)N1CCc2ccccc2C1 — lower, -4.4%
- O=C(Nn1cc(C(=O)N2CCN(c3ccccc3F)CC2)c2ccccc2c1=O)c1cnccn1 — lower, -16.9%
- COc1ccc([C@H]2[C@H](C(C)=O)N3N=Cc4ccccc4C3C23C(=O)OC(C)(C)OC3=O)cc1 (some centres not stated) — lower, -5.56%
- O=C(COC(=O)Cn1cnc2ccccc21)Nc1cccc2c1C(=O)c1ccccc1C2=O — higher, -2.58%
- Cc1cc(NC(=O)Nc2c[nH]c(=O)[nH]c2=O)ccc1Br — higher, -3.04%
- Cc1ccc2nc(NC(=O)C3CSC4(C)CCC(=O)N34)sc2c1 (configuration not stated) — higher, -1.9%
- COc1ccc(Cl)cc1NC(=O)CN(C)C(=O)CCCc1c[nH]c2ccccc12 — lower, -8.97%
- CC(C)CN(C(=O)CSc1ncnc2sccc12)C1CCS(=O)(=O)C1 (configuration not stated) — lower, -5.65%
- CCCc1cc(=O)oc2cc(OCC(=O)Nc3ccc(CN4CCOCC4)cc3)c(Cl)cc12 — higher, 2.03%
- COc1ccc(CCNC(=O)CCc2cn(C)c3ccccc23)c(OC)c1 — lower, -6.44%
- C=CCNC(=O)COC(=O)CNC(=O)c1cc(Cl)cc([N+](=O)[O-])c1 — higher, 6.81%
- Cn1c(=O)c2sccc2n(Cc2ccc(Br)cc2)c1=O — lower, -7.63%
- COc1cc(S(=O)(=O)N2CCN(C(=O)C3CC3)CC2)ccc1NC(C)=O — higher, 5.54%
- O=C(CN(Cc1ccccc1)C(=O)CCC(=O)Nc1ccccn1)NCCc1ccccc1 — lower, -8.23%
- O=C(Oc1ccc(-c2nnco2)cc1)c1ccc(F)c(S(=O)(=O)N2CCOCC2)c1 — lower, -5.86%
- O=C(COc1cc(Cl)c(Cl)cc1Cl)NC(=O)NC1CCCC1 — higher, 2.91%
- O=C(NCCCN1CCCCC1)C1CCCN(c2ncnc3c2nc2n3CCCCC2)C1 (configuration not stated) — lower, -5.62%
- Cc1cc(C(=O)OCC(=O)Nc2ccccc2Cl)c(C)o1 — higher, 1.55%
- O=C(COC(=O)c1cc(S(=O)(=O)N2CCOCC2)ccc1Cl)NCCc1ccccc1 — lower, -5.23%
- COCCCNC(=O)CSc1nc2ccc(N3CCOCC3)cc2c(=O)n1CCc1ccccc1 — higher, -1.26%
- CCC(=O)N1CCN=C1SCc1ccc(F)cc1 — lower, -4.47%
- CCOC(=O)N1CCN(Cc2oc(CO)cc(=O)c2O)CC1 — lower, -9.68%
- Cc1noc(/C=C/c2ccco2)c1S(=O)(=O)N1CCC(C(=O)Nc2ccc(Cl)cn2)CC1 — higher, -2.32%
- CCc1ccc(C(=O)NC(=S)Nc2ccccc2N2CCOCC2)cc1 — lower, -6.63%
- COc1ccccc1C(=O)NC(=S)Nc1ccccc1N1CCCCC1 — lower, -5.57%
- COc1ccc(C[C@H]2CN3C(=NC[C@H]3C)N2CCNC(=O)CCC2CCCCC2)cc1 — higher, 3.05%
- C[C@H](NC(=O)c1nc[nH]c1C(=O)N[C@@H](C)C(=O)OC(C)(C)C)C(=O)OC(C)(C)C — higher, -3.66%
- Cc1cccc(NC(=O)Cn2c(=O)n(Cc3ccccc3)c(=O)c3c(C)c(C)sc32)c1 — lower, -5.82%
- Cc1ccc(CS(=O)(=O)CCC(=O)NC2CC2)cc1 — higher, 0.82%
- COC(=O)C1=C[C@@H](C(=O)OC)[C@@H]2C3=C(C(=O)[C@]2(C)NC(=O)c2ccccc2)[C@H](C)n2c(=O)n(C)c(=O)n2[C@@H]3C1 — lower, -11.9%
- COc1cc(NC(=O)COC(=O)c2ccc([N+](=O)[O-])s2)cc(OC)c1OC — lower, -5.07%
- O=C(Cn1cc(C(F)(F)F)ccc1=O)Nc1ccc2c(c1)OCCO2 — higher, 2.63%
- O=C(COC(=O)c1cc(=O)[nH]c2ccccc12)Nc1nc(-c2cccc(Br)c2)cs1 — higher, 2.69%
- CCOc1ccccc1NC(=O)CCc1nnc2ccc(NCc3ccco3)nn12 — higher, 0.12%
- CCCCCCNS(=O)(=O)c1ccccc1Br — higher, -3.1%
- Brc1ccc(-c2n(-c3ccccn3)c3ccccc3[n+]2-c2ccccn2)cc1 — lower, -4.84%
- COC(=O)C1(C)CC1(c1ccccc1)c1ccccc1 (configuration not stated) — lower, -14.7%
- CCOC(=O)C1=C(C)OC(N)=C(C#N)C1c1cncc(-c2ccc(F)cc2)c1 (configuration not stated) — lower, -4.76%
- O=C(COC(=O)c1ccc(F)cc1F)Nc1ncccn1 — higher, -2.64%
- [O-][n+]1ccc(OCc2ccccc2)cc1 — higher, -0.76%
- COc1ccccc1CNS(=O)(=O)CC12CCC(CC1=O)C2(C)C (configuration not stated) — lower, -12.6%
- Cc1cc(NC(=O)CSc2nc(=O)cc(N)n2-c2ccc(F)cc2)no1 — higher, 0.45%
- CN(C)c1cc(N)c2ccccc2n1 (tested in a mixture with another compound) — lower, -14.8%
- CN1C(=O)[C@H]2[C@@H](C3CC3)N3C(=O)CN(Cc4ccccc4)C(=O)[C@@]3(C)[C@H]2C1=O — higher, -2.37%
- CC(C)=CCc1c(O)c(CC=C(C)C)c2occ(-c3ccc(O)cc3)c(=O)c2c1O — lower, -5.45%
- COc1ccc(-c2nc3cnccn3c2NC2CCCCC2)cc1-c1cccc(Cl)c1 — higher, -2.33%
- Cc1ccc(CNS(=O)(=O)c2ccc3c(c2)N(C)CCO3)cc1 — lower, -5.63%
- NS(=O)(=O)c1cc(C(=O)OCC(=O)NNC(=O)c2ccccc2)ccc1Cl — lower, -5.64%
- NC1=NN(c2cccc(C(=O)O)c2)C(=O)C1 — lower, -3.83%
- CC(=O)N/C(=N/c1nc(C)cc(C)n1)Nc1ccc(F)cc1F — higher, 2.96%
- Cc1ccc(CNC(=O)C2CCCN2S(=O)(=O)c2ccc3c(c2)C(C)(C)C(=O)N3C)cc1 (configuration not stated) — higher, -1.94%
- C/C(=N\NC(=O)c1ccc(C)cc1)C1C(=O)c2ccccc2C1=O — lower, -16.2%
- Cc1ccc(OCc2nnc(SC3CCc4ccccc4C3=O)n2C)cc1 (configuration not stated) — lower, -7.17%
- CC1(C)CC(=O)C=C(c2ccc3ncccc3c2)C1 — higher, -1.73%
- Nc1cc(OC(=O)c2ccccc2Br)nn1S(=O)(=O)c1ccccc1 — lower, -18.3%
- CCOc1cc(C2/C(=C(/O)c3ccc(S(=O)(=O)N4CCCCC4)cc3)C(=O)C(=O)N2CCOC)ccc1O (configuration not stated) — lower, -8.45%
- Cc1nc(CNS(=O)(=O)c2ccc(Oc3ccccc3)cc2)cs1 — lower, -14.3%
- O=C(NCc1ccc(Cl)cc1)C(=O)NCC1CCCN1S(=O)(=O)c1cccs1 (configuration not stated) — lower, -5.47%
- C=CCN(N=Nc1cccc([N+](=O)[O-])c1)c1cccc([N+](=O)[O-])c1 — lower, -14.2%

In the case of COc1cc2c(cc1OC)C(c1ccc(C)o1)CC(=O)N2 (configuration not stated), the activation is reported as 6.71% (active).
For CCCCn1c(N)c(N2CCOCC2)c(=O)n(CC(=O)NCCc2ccccc2)c1=O, the activation was 14.8% (active).
O=C(NC(=S)Nc1ccccc1N1CCCCC1)c1ccc(F)cc1 was tested, and the activation was 25.2% (active).
